Sampled rows, rich in hits. Any-hit rate of the full collection: about 2.2%.
E coli RNAP: inhibitors of Escherichia coli RNA polymerase; E. coli RNA polymerase, fluorescence transcription assay; P0A8V2; inhibition, %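 (tested at 10 µM)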; actives 0.2% (n = 62,000); in the data active = inhibition above about 20%
SF-1 act: activators of human nuclear receptor SF-1; AID 522; Q13285; actives 1.9% (n = 65,000); CHO-K1 Gal4-SF-1 LBD luciferase reporter; % increase over DMSO SF-1-specific signal; activation, % at 10 µM;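 active = activation above the mean activation of all tested compounds plus 3 SD, cut at about 50% in these data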
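Material: Gal4–SF-1 LBD one-hybrid luciferase reporter in CHO-K1 cells | Amount: 4,000 cells per well | Compound dosing: 10 µM single point, 1% DMSO | Schedule: 20 h compound treatment, 37 °C | Measured by: SteadyLite luciferase luminescence | Evaluation: Percent activation versus DMSO | Control set: DMSO-treated SF-1-transfected cells as negative, DMSO-treated mock-transfected cells lacking SF-1 as background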
AP ELISA ortho: alternative pathway complement inhibition, orthogonal assay; actives 0.08% (n = 62,000); inhibition, % at 5 µM; Human serum alternative complement pathway, LPS-coated ELISA, C3 deposition; tested in compound mixtures;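 active = inhibition above 30% in each of the two pooled mixtures holding the compound, so the lower value exceeds 30%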
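Test system: human serum alternative complement pathway, C3 deposition on LPS-coated wells; also added: Plate-bound LPS; doses: 5 µM per compound in ten-compound mixtures; schedule: 1 h at 37 °C; detection: Anti-C3 ELISA, OD 450 nm; evaluation: percent inhibition of C3 deposition onto LPS; repeats: two pool placements per compound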
RORA act: RORA (human) activation | actives 1.5% (n = 65,000) | CHO-K1 Gal4-RORA LBD luciferase reporter, luminescence; percent increase over mock-subtracted basal signal | activation, % at 10 µM | AID 560;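 active = activation above the mean of all tested compounds plus 3 SD, cut at about 49% in these data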
Target sequence (P35398 whole entry, looked up, the tested form may be a part): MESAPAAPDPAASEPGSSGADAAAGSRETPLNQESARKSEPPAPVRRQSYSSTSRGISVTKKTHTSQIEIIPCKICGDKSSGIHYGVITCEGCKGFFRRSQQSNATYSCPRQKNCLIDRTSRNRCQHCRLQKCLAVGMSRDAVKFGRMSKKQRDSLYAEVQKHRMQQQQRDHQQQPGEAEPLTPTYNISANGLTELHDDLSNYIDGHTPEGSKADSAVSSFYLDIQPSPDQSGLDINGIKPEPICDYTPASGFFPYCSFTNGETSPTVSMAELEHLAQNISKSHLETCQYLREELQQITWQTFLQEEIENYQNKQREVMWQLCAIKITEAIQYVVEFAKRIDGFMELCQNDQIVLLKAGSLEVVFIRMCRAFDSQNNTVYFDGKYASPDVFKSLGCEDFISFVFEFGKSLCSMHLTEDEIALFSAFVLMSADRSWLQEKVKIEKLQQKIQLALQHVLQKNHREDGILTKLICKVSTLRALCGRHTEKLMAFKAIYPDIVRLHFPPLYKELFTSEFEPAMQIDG
TNAP act mid DEA: human TNAP activation, intermediate phosphate acceptor | P05186 | purified TNAP, CDP-star luminescence, 100 mM DEA, 30 min; hits give high values; scale: 0 levamisole-inhibited, 1 vehicle-only enzyme | activation factor at 20 µM | 64,000 tested, under 10 active;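 active = activation factor of at least 2 at 20 µM, relative to controls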
MT1-MMP txn act: MT1-MMP promoter transcription activation | HT1080 MT1-MMP promoter luciferase reporter, luminescence, overnight; hits give high values | activation factor at 10 µM | actives 0.16% (n = 86,000);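 active = activation factor of at least 2 for MT1-MMP transcription at 10 µM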
A number is an active result; 0 = inactive; - = not tested or not shown.

SMILES | E coli RNAP | SF-1 act | AP ELISA ortho | RORA act | TNAP act mid DEA | MT1-MMP txn act
CCC1=C2CC[C@H]3C(=O)N(CC)C(=O)[C@H]3[C@H]2[C@@]2(C)C(=NCC(=O)OC)OC(=O)N2C1=O | - | - | - | - | - | 0
O=C(C1CCC(=O)N1C1CCCCC1)N1CCN(c2ccc(F)cc2)CC1 (stereo not drawn) | 0 | 0 | 0 | 0 | 0 | 0
Cc1ccc(C(C(=O)NC(C)(C)C)N(Cc2ccco2)C(=O)CCC(=O)Nc2nccs2)cc1 (stereo not drawn) | - | - | - | - | - | 0
COCCN=C1OC(=O)N2C(=O)C3=C4[C@@H](C[C@H]5C(=O)N(CC(=O)OC)C(=O)[C@H]5[C@H]4[C@@]12Cc1ccccc1)[C@H]1C(=O)N(CC(=O)OC)C(=O)[C@H]1[C@H]3C | - | - | - | - | - | 0
Cc1ccc(C(=O)N2CCN(c3ccc(NC(=O)c4ccc(Br)o4)cc3)CC2)cc1 | - | - | - | - | - | 0
COc1ccccc1N1CCN(S(=O)(=O)Cc2ccccc2Cl)CC1 | 0 | 0 | 0 | 0 | 0 | 0
CC(C)OCCCn1c(=NC(=O)c2ccncc2)c(C#N)cc2c(=O)n3ccccc3nc21 | 0 | 0 | 38 | 0 | 0 | 0
c1coc(C2Nc3ccccc3-c3nc4ccccc4n32)c1 (stereo not drawn) | 0 | 76 | 0 | 71 | 0 | 0
O=C(Nc1ccc(S(=O)(=O)N2CCCCCC2)cc1)c1ccc(Br)o1 | 0 | 0 | 0 | 50 | 0 | 0
Cc1nn(-c2ccccn2)c(C)c1Oc1ccccc1O | 0 | 0 | 0 | 0 | 0 | 0
CC(C)(C)OC(=O)N[C@@H](Cc1ccccc1)c1nnc(S(=O)(=O)Cc2ccccc2)o1 | - | 0 | 31.3 | 0 | 0 | -
COc1ccc(C(=O)n2c(-c3ccco3)nc3ccccc32)cc1 | 0 | 0 | 0 | 65 | 0 | 0
CCc1nnc(NC(=O)c2ccc(COc3ccc(C)cc3)o2)s1 | 0 | 52 | 0 | 0 | 0 | 0
NC(=O)c1c(NC(=O)c2cccs2)sc2c1CCCCCC2 | 0 | 0 | 0 | 55.8 | 0 | 0
Cc1nc2ccc(C(=O)c3ccccc3)cc2[nH]1 | 0 | 56.9 | 0 | 0 | 0 | 0
O=C1NC(c2ccc3c(c2)OCO3)Nc2ccccc21 (stereo not drawn) | 0 | 72 | 0 | 63 | 0 | 0
C=CCOn1c(=O)c(-c2cc3ccccc3o2)[n+]([O-])c2ccccc21 | 0 | 77 | - | 0 | 0 | 0
O=C(c1ccco1)n1nc(-c2ccc(Cl)cc2)nc1NCc1ccco1 | 0 | 0 | 0 | 0 | 0 | 0
CCN(CC)C(=O)CSc1ncnc2sc(-c3ccccc3)cc12 | - | - | - | - | - | 0
CCOC(=O)c1oc2cc(O)c(CC)cc2c(=O)c1-c1ccc2c(c1)OCCO2 | 0 | 0 | 0 | 0 | 0 | 0
CC(=O)c1c(C)[nH]c(C(=O)NCCc2cccc(C)c2)c1C | 0 | 71 | 0 | 0 | 0 | 0
C=CCn1c(C)cc(C(=O)CSc2nc3ccccc3o2)c1C | 0 | 0 | 0 | 0 | 0 | 0
CCc1cccc(NC(=O)CS(=O)Cc2nc(-c3ccc(C)cc3)oc2C)c1 (stereo not drawn) | 0 | 0 | 0 | 0 | 0 | 0
COc1cc(C(=O)N2CCN(c3ccc(C)cc3C)CC2)cc(OC)c1OC | 0 | 0 | 0 | 64 | 0 | -
Cc1ccc(-n2nc(C)c(C3C(C#N)=C(N)OC4=C3C(=O)CC(C)(C)C4)c2Cl)cc1 (stereo not drawn) | 0 | 57.0 | 0 | 0 | 0 | 0
SMILES | E coli RNAP | SF-1 act | AP ELISA ortho | RORA act | TNAP act mid DEA | MT1-MMP txn act
CS(=O)(=O)N1CCN(c2ccc(NC(=O)c3ccc(Br)o3)cc2)CC1 | 0 | 56 | 0 | 0 | 0 | 0
COC(=O)C1(Cc2ccccc2)C=C2C(=C(C(C)C)C(=O)C2C)CN1 (stereo not drawn) | - | - | - | - | - | 2.1
Cc1nc2c3cnn(-c4ccc(C)c(C)c4)c3ncn2n1 | 0 | 65.1 | 0 | 0 | 0 | 0
CCC(C)NC(=O)c1cc(-c2ccc(OC)cc2)on1 (stereo not drawn) | 0 | 0 | 0 | 60 | 0 | 0
CC(=O)COc1ccc2c3c(c(=O)oc2c1C)CCCCC3 | 0 | 54 | 0 | 0 | 0 | 0
O=c1[nH]ncc2c3ccccc3n(Cc3ccccc3)c12 | 0 | 0 | 0 | 0 | 0 | 0
O=C(CSC1=NCCS1)NC1CCCC1 | - | - | - | - | - | 0
COc1ccccc1-c1noc(CCC(=O)Nc2ccccc2Cl)n1 | 0 | 0 | 0 | 0 | 0 | 0
CCCCc1noc2c1/C(=N\O)CC(c1ccccc1)C2 (stereo not drawn) | 0 | 0 | 0 | 72 | 0 | 0
CCCSc1nnc(NC(=O)c2sc3nc(-c4cccs4)ccc3c2N)s1 | 0 | 0 | 0 | 0 | 0 | 0
CCC1=C2CC[C@H]3C(=O)N(c4ccccc4)C(=O)[C@H]3[C@H]2[C@@]2(Cc3ccccc3)C(=NCC3CC3)OC(=O)N2C1=O | - | - | - | - | - | 0
CC(=O)C1=C(C)NC(C)=C(C(C)=O)C1c1ccc(-c2ccccc2Cl)o1 | 0 | 0 | 0 | 0 | 0 | 0
CCc1nnc(NC(=O)CSc2nc3c(cc2C#N)CCC3)s1 | 0 | 75 | 0 | 0 | 0 | 0
COc1ccc(-c2cc3nc4n(c(=O)c3s2)CCOC4)cc1 | 0 | 0 | - | 0 | 0 | 0
COC(=O)c1cc(OC)c(OC)cc1NC(=O)c1cc(C)on1 | 0 | 0 | 0 | 0 | 0 | 0
N#Cc1cn(-c2ccccc2)nc1-c1ccc2c(c1)OCCO2 | 0 | 55 | 0 | 62 | 0 | 0
CC(C)(C)Sc1nc(O)cc(=O)[nH]1 | 0 | 0 | 34 | 0 | 0 | 0
C/C(N)=C(/C#N)C(=O)CSc1nnc(Nc2c(C)cccc2C)s1 | 0 | 0 | 0 | 0 | 0 | 0
COCCNC(=O)c1cc(-c2cccc(OC)c2)on1 | 0 | 0 | 0 | 0 | 0 | 0
Cc1ccc2c(c1)N(Cc1ccncc1)C(=O)C(C)O2 (stereo not drawn) | 0 | 0 | 0 | 0 | 0 | 0
CCN1C(=O)[C@@H]2[C@H](C1=O)[C@@H]1C[C@H]3C(=O)N(CC)C(=O)[C@H]3[C@@H]3C1=C(C(=O)N1C(=O)OC(=NCC4CC4)[C@]31C)[C@@H]2C | - | - | - | - | - | 0
C#CCn1cnc2c(cnn2-c2ccc(C)c(C)c2)c1=O | 0 | 57.9 | 0 | 0 | 0 | -
COC(=O)c1ccc(C(NC(=O)OCc2ccccc2)/C(=C/[C@@H](C)C(=O)NCc2ccccc2)C(F)(F)F)cc1 (stereo partly drawn) | - | - | - | - | - | 0
COc1ncnc2sc(-c3ccccc3)cc12 | 0 | 51.3 | 0 | 0 | 0 | 0
Cc1nn(-c2nc3ccccc3s2)c(C)c1Oc1ccccc1O | 0 | 58 | 0 | 66 | 0 | 0
SMILES | E coli RNAP | SF-1 act | AP ELISA ortho | RORA act | TNAP act mid DEA | MT1-MMP txn act
CCCc1nc(Nc2nc3ccccc3o2)nc(C)c1C(=O)OCC | 0 | 81 | 0 | 49 | 0 | 0
COc1ccc(Nc2ncnc3c2cnn3-c2cccc(C)c2)cc1OC | 0 | 0 | 0 | 0 | 0 | 0
O=C(NC(=S)Nc1nc2c(s1)CSc1ccccc1-2)c1ccccc1 | - | - | - | - | - | 0
COc1ccc(C2N(c3cc(Cl)ccc3OC)C(=O)C3CCCN32)cc1OC (stereo not drawn) | 0 | 0 | 0 | 0 | 0 | 0
FC(F)(F)c1cc(-c2ccccc2)nc(N2CCCCCC2)n1 | 0 | 0 | 0 | 0 | 0 | 0
Cc1noc(C)c1CSc1nc2ccccc2s1 | 0 | 0 | 0 | 0 | 0 | 0
C=CCOn1c(=O)c(C)[n+]([O-])c2ccccc21 | - | 0 | 0 | 0 | 0 | 0
CN(c1ccccc1)c1nc2ccsc2c(=O)s1 | 0 | 50.2 | 0 | 0 | 0 | 0
C#CC(C)(CC)NC(=O)Cn1nnc(-c2ccc(S(C)(=O)=O)cc2)n1 (stereo not drawn) | 0 | 0 | 0 | 0 | 0 | 0
c1ccc(-c2cc(N3CCCCCC3)n[nH]2)cc1 | 0 | 0 | 0 | 70 | 0 | 0
CCN1C(=S)SC(=O)C1=C1C=C(C)OC(C)=C1 | 0 | 0 | 0 | 0 | 0 | 0
Oc1ccc(C2Nc3cccc4cccc(c34)N2)c(O)c1 | - | - | - | - | - | 0

Assay outcomes (PubChem)
